Holding throughout (format): functional
The subject of experiment [1] is Rattus norvegicus. Kind of experiment: Percent change in triglycerides in hypercholesterolemic rats at a dose of 100 mg/kg/day for 8 days.
Experiment [2] deals with Rattus norvegicus. Briefly: Percent change in high-density lipoprotein cholesterol in hypercholesterolemic rats dosed at 100 mg/kg/day for 8 days.
Experiment [3] relates to Rattus norvegicus. Briefly: Percent change in total plasma cholesterol in hypercholesterolemic rats dosed at 100 mg/kg/day for 8 days.
The subject of experiment [4] is Rattus norvegicus. Kind of experiment: Percent change in very low-density lipoprotein cholesterol following oral administration of compound in normal chow-fed rats at 100 mg/kg/day for 4 days. Summed up: (§1)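 Chow-fed male Sprague–Dawley CD rats, 60–80 g, gavaged 100 mg/kg/day for 4 days in 1.3% Tween 80/0.25% CMC. Fasted overnight, bled 24 h after the last dose. Total cholesterol and glycerol-blanked triglycerides read enzymatically; lipoproteins by FPLC with cholesterol per fraction. % change versus control; six per group, p < 0.05.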

Experiment [5] has as its system Rattus norvegicus. Kind of experiment: Percent change in triglycerides following oral administration of compound in normal chow-fed rats at 100 mg/kg/day for 4 days. Summed up: as §1
Experiment [6] concerns Rattus norvegicus. Kind of experiment: Percent change in total plasma cholesterol following oral administration of compound in normal chow-fed rats at 100 mg/kg/day for 4 days. The method in brief: as §1
Experiment [7] has as its system Rattus norvegicus. Briefly: Percent change in high-density lipoprotein cholesterol following oral administration of compound in normal chow-fed rats at 100 mg/kg/day for 4 days. The method in brief: as §1
The subject of experiment [8] is Rattus norvegicus. Kind of experiment: Percent change in low-density lipoprotein cholesterol following oral administration of compound in normal chow-fed rats at 100 mg/kg/day for 4 days. The method in brief:
as §1

On to `CN1CC(=O)N(c2cccnc2)C1=S`, for which the Change in experiment [1] is reported as 150%; in experiment [2] it was 29%; in experiment [3], -11.4%.

For `C#CCN1CC(=O)N(c2c(C)cccc2C)C1=S`, the Change is reported as 0% in experiment [1]; -23% in experiment [4]; -48.5% in experiment [5]; 98% in experiment [6]; 325% in experiment [2]; -15% in experiment [3]. Also, the Change in experiment [7] is reported as 85.1%; in experiment [8] it was 27.9%.

With `CN1CC(=O)N(c2ccc3c(c2)CCC3)C1=S`, the Change in experiment [1] is on record as -26%; in experiment [4] it was 26.3%; in experiment [5], -0.9%; in experiment [6], 26%; in experiment [2], 112%; in experiment [3], -3%. In addition, the figures for the Change in experiment [7] and in experiment [8] were 46% and -40.3%, respectively.

On to `CN1CC(=O)N(C(c2ccccc2)c2ccccc2)C1=S`, for which the Change in experiment [1] is listed as 92%; in experiment [2] it was 57%; in experiment [3] it was 3.4%.

In the case of `CCN1CC(=O)N(c2cc(C)c(C)cc2C)C1=S`, the Change in experiment [1] is -11%; in experiment [2] it was 112%; in experiment [3] it was 39%.

Take `CCN1CC(=O)N(c2c(Cl)cccc2Cl)C1=S`: the Change in experiment [1] was -37%; in experiment [4] it was 0%; in experiment [5] it was -35.8%; in experiment [6], 57%; in experiment [2], 142%; in experiment [3] it was 53.4%. In addition, the Change came to 60.2% in experiment [7] and 6.8% in experiment [8].

Turning to `CCN1C(=S)N(c2c(C)cccc2Cl)C(=O)C1(C)C`, the Change in experiment [1] was -22%; in experiment [2] it was -5%; in experiment [3], 16%.

As to `CCN1CC(=O)N(c2c(C)cccc2C)C1=S`, the Change is listed as -23% in experiment [1]; 13% in experiment [4]; -12.8% in experiment [5]; 106.7% in experiment [6]; 181% in experiment [2]; -28% in experiment [3]. For the same compound, the Change was determined as 93.6% in experiment [7] and 43.8% in experiment [8].

`CCN1CC(=O)N(CCc2ccc(F)cc2)C1=S`: the Change was -17% in experiment [1], 49% in experiment [2] and -8.8% in experiment [3].

For the compound `Cc1ccc(CCN2C(=O)CN(C)C2=S)cc1`, the Change in experiment [1] is 27%; in experiment [2] it was -26.6%; in experiment [3] it was -11%.

`CCN1C(=O)C(=O)N(c2cc(Cl)ccc2C)C1=S`: the Change in experiment [1] is -22%; in experiment [4], 67.3%; in experiment [6] it was 123.4%; in experiment [2], 242%; in experiment [3], 32%; in experiment [7], 87.6%. Besides, the Change in experiment [8] is 71.9%.

As for `CCN1CC(=O)N(c2cc(F)ccc2C)C1=S`, the Change is on record as -36% in experiment [1]; 131.6% in experiment [4]; -6.3% in experiment [5]; 95.2% in experiment [6]; 112% in experiment [2]; 35% in experiment [3]. The results for the Change in experiment [7] and in experiment [8] were 102.4% and 14%, respectively.

Take `CCN1C(=O)C(=O)N(c2ccc(F)cc2)C1=S`: the Change is on record as -48% in experiment [1], 23% in experiment [2] and 44% in experiment [3].

As for `CCN1CC(=O)N(C2CCCCC2)C1=S`, the values for the Change in experiment [1], in experiment [2] and in experiment [3] were 28%, 5.4% and -7.4%, respectively.

On to `O=C1CN(Cc2ccccc2)C(=S)N1c1c(Cl)cccc1Cl`, for which the Change in experiment [1] is reported as -54%; in experiment [2] it was -2.2%; in experiment [3], 25.3%.

In the case of `CCN1CCC(=O)N(c2ccc(C)cc2C)C1=S`, the Change is given as 2% in experiment [1], -3% in experiment [2] and 27% in experiment [3].

Take `CCN1C(=S)N(c2c(Cl)cccc2Cl)C(=O)C1(C)C`: the Change is -19% in experiment [1], -18% in experiment [2] and -16% in experiment [3].

Turning to `CN1CC(=O)N(CCc2ccc(Cl)cc2)C1=S`, the Change in experiment [1] is recorded as 24%; in experiment [2], -15.5%; in experiment [3], -10.2%.

`CCN1C(=S)N(c2c(C)cccc2C)C(=O)C1(C)C`: the values for the Change in experiment [1], in experiment [2] and in experiment [3] were 17%, -2% and 13%, respectively.

With `CN1CC(=O)N(Cc2ccccc2Cl)C1=S`, the Change in experiment [1] was determined as 11%; in experiment [2], 23%; in experiment [3] it was 14%.

As for `CCN1CC(=O)N(c2ccc3ccccc3c2)C1=S`, the Change in experiment [1] is listed as -33%; in experiment [2], 65%; in experiment [3], -18.1%.

For `CCN1CC(=O)N(c2cc(Cl)ccc2C)/C1=N/C#N`, the values for the Change in experiment [1], in experiment [2] and in experiment [3] were -25%, 17% and 15%, respectively.

For `CCN1C(=S)N(c2c(Cl)cccc2Cl)C(=O)C1c1ccccc1` (configuration not stated), the Change in experiment [1] is on record as 25%; in experiment [2] it was 39%; in experiment [3], 18%.

With `CCc1cccc(C)c1N1C(=O)CCN(CC)C1=S`, the Change in experiment [1] is on record as 2%; in experiment [2], 60%; in experiment [3], 52%.

As for `CCN1CCCC(=O)N(c2cc(Cl)ccc2C)C1=S`, the Change in experiment [1] was 14%; in experiment [2], 50%; in experiment [3], 7%.

Regarding `CCc1cccc(C(C)C)c1N1C(=O)CCN(CC)C1=S`, the Change was -11% in experiment [1], 34% in experiment [2] and 2% in experiment [3].

Turning to `CCN1CC(=O)N(c2ccccc2SC)C1=S`, the Change in experiment [1] was -8%; in experiment [2] it was 60%; in experiment [3] it was 13%.

As to `CCN1C(=S)N(c2ccc(F)cc2)C(=O)C1c1ccccc1` (configuration not stated), the Change in experiment [1] is on record as 35%; in experiment [2], 67%; in experiment [3], 31%.

Take `CCN1CC(=O)N(c2ccc(N(C)C)cc2)C1=S`: the results for the Change in experiment [1], in experiment [2] and in experiment [3] were -41%, 49% and 123%, respectively.

As for `Cc1ccc(Cl)cc1N1C(=O)CN(C)C1=O`, the Change is reported as -7% in experiment [1], -8% in experiment [2] and 37% in experiment [3].

Consider `CCN1CC(=O)N(c2ccc(F)cc2)C1=S`, for which the Change is recorded as -18% in experiment [1], 59% in experiment [2] and 78% in experiment [3].

For `COC(=O)CCN1CC(=O)N(c2ccc(Cl)cc2C)C1=S`, the Change is -32% in experiment [1], 27% in experiment [2] and 14% in experiment [3].

On to `CN1CC(=O)N(c2ccccc2)C1=S`, for which the Change was 10% in experiment [1], 66% in experiment [2] and 25% in experiment [3].

For `CCN1C(=S)N(c2cc(Cl)ccc2C)C(=O)C1c1ccccc1` (configuration not stated), the figures for the Change in experiment [1], in experiment [2] and in experiment [3] were 76%, 187% and 60%, respectively.

On to `CCN1CC(=O)N(c2cc(Cl)ccc2OC)C1=S`, for which the Change came out at 51% in experiment [1], 39% in experiment [2] and 24% in experiment [3].

Take `CCCCN1CC(=O)N(c2c(C)cccc2Cl)C1=S`: the Change in experiment [1] is on record as -38%; in experiment [2], 53%; in experiment [3] it was 30%.

Consider `CCN1CCCC(=O)N(c2ccc(Cl)cc2C)C1=S`, for which the results for the Change in experiment [1], in experiment [2] and in experiment [3] were -15%, 15% and 58.8%, respectively.

As to `Cc1cccc(Cl)c1N1C(=O)CN(c2ccccc2)C1=S`, the Change was 16% in experiment [1], 39% in experiment [2] and 2.2% in experiment [3].

Consider `CCN1CC(=O)N(CCc2ccccc2)C1=S`, for which the Change in experiment [1] is given as 6%; in experiment [2] it was 30%; in experiment [3] it was -14%.

Take `CCN1CCC(=O)N(c2c(Cl)cccc2Cl)C1=S`: the Change in experiment [1] is -6%; in experiment [2], 16%; in experiment [3] it was 42%.

Consider `CCN1C(=S)N(c2cc(Cl)ccc2C)C(=O)C1(C)C`, for which the Change in experiment [1] is listed as 15%; in experiment [2] it was -9%; in experiment [3], 0%.

Consider `CCN1CC(=O)N(c2cc(Cl)ccc2C)C(=S)C1`, for which the Change in experiment [1] was -27%; in experiment [2] it was 10%; in experiment [3], 28%.

On to `CN1CC(=O)N(CCN2CCCCC2)C1=S`, for which the Change in experiment [1] is listed as 33%; in experiment [2], -40%; in experiment [3], -3.3%.

Regarding `CCN1CCC(=O)N(c2cc(Cl)ccc2C)C1=S`, the Change was 44% in experiment [1], 76% in experiment [2] and 53% in experiment [3].

Consider `Cc1ccc(Cl)cc1N1C(=O)C(=O)N(C)C1=S`, for which the Change was -26% in experiment [1], 196% in experiment [2] and 44% in experiment [3].

As to `CN1CC(=O)N(CCCCc2ccccc2)C1=S`, the Change in experiment [1] was 41%; in experiment [2], -21%; in experiment [3], -4.3%.

(Values after ChEMBL document CHEMBL1148398, “Design, synthesis, and biological evaluation of thio-containing compounds with serum HDL-cholesterol-elevating properties” (2004).)
